Test results: ChEMBL document CHEMBL4145448, “Broad activity of diphenyleneiodonium analogues against Mycobacterium tuberculosis, malaria parasites and bacterial pathogens” (Eur J Med Chem, 2018)

Legend:
Escherichia coli [1] = experiment: Antibacterial activity against Escherichia coli N2381 after 18 hrs by broth microdilution method; assay type: functional; details: N2381, 18 h
How it was run: (§1)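 Broth microdilution per CLSI in cation-adjusted Mueller-Hinton broth. 100 µL inoculum (~10^6 cfu/mL in CaMHB) mixed with 100 µL CaMHB containing compound, 0 to 128 µM. Incubated 18 h at 37 °C. MIC taken as the lowest concentration with no visible growth. Polymyxin B served as positive control. Isolates were stored at -80 °C in tryptone soy broth with 20% glycerol.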

[2] = Selectivity index, ratio of CC50 for human HepG2 cells in presence of 1% FBS to MIC for Pseudomonas aeruginosa isolate 912; assay type: toxicity; details: read-out: Selectivity Index
How it was run: (§2)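 Selectivity index is CC50 (1% FBS) divided by MIC. […] They then got compound at 300 to 0.14 µM (3-fold steps) for 24 h at 37 °C, 5% CO2. Resazurin (10 µM, 2 h) was read at ex/em 560/590 in duplicate wells. For MIC, CLSI broth microdilution was run in CaMHB with ~10^6 cfu/mL inoculum and 0–128 µM compound.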

Klebsiella pneumoniae [3] = experiment: Antibacterial activity against Klebsiella pneumoniae isolate 1 after 18 hrs by broth microdilution method; assay type: functional; details: isolate 1, 18 h; how it was run: as §1
[4] = Selectivity index, ratio of CC50 for human HepG2 cells in presence of 1% FBS to IC50 for CQ-sensitive GFP-fused Plasmodium falciparum D10; assay type: toxicity; details: read-out: Ratio IC50
Pseudomonas aeruginosa [5] = experiment: Antibacterial activity against Pseudomonas aeruginosa isolate 19147nm after 18 hrs by broth microdilution method; assay type: functional; how it was run: as §1
Acinetobacter baumannii [6] = experiment: Antibacterial activity against Acinetobacter baumannii ATCC 17978 after 18 hrs by broth microdilution method; assay type: functional; details: ATCC 17978, 18 h; how it was run: as §1
Klebsiella pneumoniae [7] = experiment: Antibacterial activity against Klebsiella pneumoniae isolate 248-33-D after 18 hrs by broth microdilution method; assay type: functional; how it was run: as §1
[8] = Cytotoxicity against human HepG2 cells after 24 hrs in presence of 1% FBS by resazurin dye based assay; assay type: cell-based
How it was run: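 HepG2 cells seeded at 4000/well in DMEM with 1% FBS and allowed to attach for 24 h at 37 °C, 5% CO2. Compounds added from 300 to 0.14 µM in 3-fold steps and incubated 24 h. 10 µM resazurin added for 2 h, fluorescence read at ex/em 560/590. Percent viability computed relative to untreated and negative controls, duplicate wells.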

Pseudomonas aeruginosa [9] = experiment: Antibacterial activity against Pseudomonas aeruginosa isolate 912 after 18 hrs by broth microdilution method; assay type: functional; details: isolate 912, 18 h; how it was run: as §1
[10] = Selectivity index, ratio of CC50 for human HepG2 cells in presence of 1% FBS to MIC for Pseudomonas aeruginosa isolate M146201; assay type: toxicity; details: read-out: Selectivity Index; how it was run: as §2
[11] = Selectivity index, ratio of CC50 for human HepG2 cells in presence of 1% FBS to MIC for Klebsiella pneumoniae ATCC 13883; assay type: toxicity; details: read-out: Selectivity Index
Acinetobacter baumannii [12] = experiment: Antibacterial activity against Acinetobacter baumannii ATCC 19606 col10 after 18 hrs by broth microdilution method; assay type: functional; details: ATCC 19606 = CIP 70.34 = JCM 6841 col10, 18 h; how it was run: as §1
[13] = Selectivity index, ratio of CC50 for human HepG2 cells in presence of 1% FBS to MIC for Acinetobacter baumannii ATCC 19606 col10; assay type: toxicity; details: read-out: Selectivity Index
Pseudomonas aeruginosa [14] = experiment: Antibacterial activity against Pseudomonas aeruginosa ATCC 27853 after 18 hrs by broth microdilution method; assay type: functional; details: ATCC 27853, 18 h; how it was run: as §1
[15] = test system: Mycobacterium tuberculosis; experiment: Antimycobacterial activity against Mycobacterium tuberculosis H37Rv ATCC 25618 after 7 days by resazurin dye based assay; assay type: functional; details: H37Rv ATCC 25618, 168 h
How it was run: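 H37Rv grown at 37 °C in 7H9 with 10% ADC, 0.5% glycerol and 0.02% tyloxapol. Compounds serially diluted in water, 0 to 10 µM, in triplicate. Culture adjusted to OD600 0.001 and incubated 7 days at 37 °C. Resazurin (0.05% w/v) added for 4-24 h and fluorescence read at 590 nm. MIC is the lowest concentration giving complete growth inhibition versus untreated. Rifampicin served as control.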

Klebsiella pneumoniae [16] = experiment: Antibacterial activity against Klebsiella pneumoniae isolate M320445 after 18 hrs by broth microdilution method; assay type: functional; details: isolate M320445, 18 h; how it was run: as §1
Plasmodium falciparum = experiment: Growth inhibition of CQ-sensitive GFP-fused Plasmodium falciparum D10 after 90 hrs by ethidium bromide staining based flow cytometry; assay type: functional, organism-based; details: D10, 90 h
How it was run: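 Parasites cultured in human O+ erythrocytes in RPMI-HEPES pH 7.4 with hypoxanthine, NaHCO3, gentamicin and 0.5% Albumax II under 1% O2/4% CO2 at 37 °C. Synchronised to rings with heparin plus sorbitol. Set up at 1% parasitaemia and 1% haematocrit with 10x compound added. Cultured 90 h to next-cycle trophozoites. Stained with 10 µg/mL ethidium bromide for 1 h, washed, parasitaemia counted by flow cytometry with GFP gating.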

[17] = Selectivity index, ratio of CC50 for human HepG2 cells in presence of 1% FBS to MIC for Acinetobacter baumannii isolate 07AC-336; assay type: toxicity; details: read-out: Selectivity Index
[18] = Selectivity index, ratio of CC50 for human HepG2 cells in presence of 1% FBS to MIC for Klebsiella pneumoniae isolate 248-33-D; assay type: toxicity; details: read-out: Selectivity Index
Acinetobacter baumannii [19] = experiment: Antibacterial activity against Acinetobacter baumannii ATCC 19606 after 18 hrs by broth microdilution method; assay type: functional; details: ATCC 19606 = CIP 70.34 = JCM 6841, 18 h; how it was run: as §1
Acinetobacter baumannii [20] = experiment: Antibacterial activity against Acinetobacter baumannii isolate 07AC-336 after 18 hrs by broth microdilution method; assay type: functional; details: isolate 07AC-336, 18 h; how it was run: as §1
Pseudomonas aeruginosa [21] = experiment: Antibacterial activity against Pseudomonas aeruginosa isolate M146201 after 18 hrs by broth microdilution method; assay type: functional; details: isolate M146201, 18 h; how it was run: as §1
[22] = Selectivity index, ratio of CC50 for human HepG2 cells in presence of 1% FBS to MIC for Pseudomonas aeruginosa isolate 18878B klon 1; assay type: toxicity; details: read-out: Selectivity Index; how it was run: as §2
Escherichia coli [23] = experiment: Antibacterial activity against Escherichia coli N11281 after 18 hrs by broth microdilution method; assay type: functional; details: N11281, 18 h; how it was run: as §1
Acinetobacter baumannii [24] = experiment: Antibacterial activity against Acinetobacter baumannii ATCC 17978 col10 after 18 hrs by broth microdilution method; assay type: functional; details: ATCC 17978 col10, 18 h; how it was run: as §1
[25] = Selectivity index, ratio of CC50 for human HepG2 cells in presence of 1% FBS to MIC for Klebsiella pneumoniae isolate 1; assay type: toxicity; details: read-out: Selectivity Index
[26] = Selectivity index, ratio of CC50 for human HepG2 cells in presence of 1% FBS to MIC for vancomycin-resistant Staphylococcus aureus ATCC 700699; assay type: toxicity; details: read-out: Selectivity Index; how it was run: as §2
[27] = Selectivity index, ratio of CC50 for human HepG2 cells in presence of 1% FBS to MIC for Mycobacterium tuberculosis H37Rv ATCC 25618; assay type: toxicity; details: read-out: Selectivity Index
[28] = Selectivity index, ratio of CC50 for human HepG2 cells in presence of 1% FBS to MIC for methicillin-resistant Staphylococcus aureus ATCC 43300; assay type: toxicity; details: read-out: Selectivity Index; how it was run: as §2
[29] = Selectivity index, ratio of CC50 for human HepG2 cells in presence of 1% FBS to MIC for Acinetobacter baumannii ATCC 19606; assay type: toxicity; details: read-out: Selectivity Index

Structure (SMILES): N#Cc1ccc2c(c1)[I+]c1ccccc1-2
- MIC (Escherichia coli [1]): 71 µM
- selectivity ratio [2]: 0.75
- MIC (Klebsiella pneumoniae [3]): > 71 µM
- selectivity ratio [4]: 62
- MIC (Pseudomonas aeruginosa [5]): 2.2 µM
- MIC (Acinetobacter baumannii [6]): 4.4 µM
- MIC (Klebsiella pneumoniae [7]): > 71 µM
- CC50 at 24 h [8]: 3300 nM
- MIC (Pseudomonas aeruginosa [9]): 4.4 µM
- selectivity ratio [10]: 0.19
- selectivity ratio [11]: 0.19
- MIC (Acinetobacter baumannii [12]): 2.2 µM
- selectivity ratio [13]: 1.5
- MIC (Pseudomonas aeruginosa [14]): 35 µM
- MIC [15]: 0.29 µM
- MIC (Klebsiella pneumoniae [16]): 35 µM
- IC50 (Plasmodium falciparum): 50 nM
- selectivity ratio [17]: > 0.05
- selectivity ratio [18]: > 0.05
- MIC (Acinetobacter baumannii [19]): 18 µM
- MIC (Acinetobacter baumannii [20]): > 71 µM
- MIC (Pseudomonas aeruginosa [21]): 18 µM
- selectivity ratio [22]: 0.75
- MIC (Escherichia coli [23]): 71 µM
- MIC (Acinetobacter baumannii [24]): 2.2 µM
- selectivity ratio [25]: > 0.05
- selectivity ratio [26]: 0.37
- selectivity ratio [27]: 12
- selectivity ratio [28]: 0.75
- selectivity ratio [29]: 0.19

Structure (SMILES): Fc1ccc2c(c1)-c1ccccc1[I+]2
- MIC (Escherichia coli [1]): 18 µM
- selectivity ratio [2]: 5.3
- MIC (Klebsiella pneumoniae [3]): 36 µM
- selectivity ratio [4]: 125
- MIC (Pseudomonas aeruginosa [5]): 1.1 µM
- MIC (Acinetobacter baumannii [6]): 2.2 µM
- MIC (Klebsiella pneumoniae [7]): 18 µM
- CC50 at 24 h [8]: 11900 nM
- MIC (Pseudomonas aeruginosa [9]): 2.2 µM
- selectivity ratio [10]: 2.7
- selectivity ratio [11]: 0.67
- MIC (Acinetobacter baumannii [12]): 2.2 µM
- selectivity ratio [13]: 5.3
- MIC (Pseudomonas aeruginosa [14]): 18 µM
- MIC [15]: 0.29 µM
- MIC (Klebsiella pneumoniae [16]): 18 µM
- IC50 (Plasmodium falciparum): 100 nM
- selectivity ratio [17]: 1.3
- selectivity ratio [18]: 0.67
- MIC (Acinetobacter baumannii [19]): 4.5 µM
- MIC (Acinetobacter baumannii [20]): 9.1 µM
- MIC (Pseudomonas aeruginosa [21]): 4.5 µM
- selectivity ratio [22]: 5.3
- MIC (Escherichia coli [23]): 18 µM
- MIC (Acinetobacter baumannii [24]): 0.56 µM
- selectivity ratio [25]: 0.33
- selectivity ratio [26]: 1.3
- selectivity ratio [27]: 41
- selectivity ratio [28]: 2.7
- selectivity ratio [29]: 2.7

Structure (SMILES): Cc1cccc2c1-c1ccccc1[I+]2
- MIC (Escherichia coli [1]): 18 µM
- selectivity ratio [2]: 2.3
- MIC (Klebsiella pneumoniae [3]): 72 µM
- selectivity ratio [4]: 37
- MIC (Pseudomonas aeruginosa [5]): 0.57 µM
- MIC (Acinetobacter baumannii [6]): 1.1 µM
- MIC (Klebsiella pneumoniae [7]): > 72 µM
- CC50 at 24 h [8]: 2600 nM
- MIC (Pseudomonas aeruginosa [9]): 1.1 µM
- selectivity ratio [10]: 1.2
- selectivity ratio [11]: 0.14
- MIC (Acinetobacter baumannii [12]): 2.3 µM
- selectivity ratio [13]: 1.2
- MIC (Pseudomonas aeruginosa [14]): 18 µM
- MIC [15]: 0.14 µM
- MIC (Klebsiella pneumoniae [16]): 36 µM
- IC50 (Plasmodium falciparum): 70 nM
- selectivity ratio [17]: 1.2
- selectivity ratio [18]: > 0.04
- MIC (Acinetobacter baumannii [19]): 2.3 µM
- MIC (Acinetobacter baumannii [20]): 2.2 µM
- MIC (Pseudomonas aeruginosa [21]): 2.3 µM
- selectivity ratio [22]: 2.3
- MIC (Escherichia coli [23]): 18 µM
- MIC (Acinetobacter baumannii [24]): 0.57 µM
- selectivity ratio [25]: 0.04
- selectivity ratio [26]: 0.07
- selectivity ratio [27]: 19
- selectivity ratio [28]: 0.07
- selectivity ratio [29]: 1.2
